Source: ChEMBL document CHEMBL4190249, “Antiproliferative and apoptotic activities of sequence-specific histone acetyltransferase inhibitors” (Eur J Med Chem, 2017)
Active and inactive are the calls of the source. No cut-off for these calls is given here.

How the values were obtained:
A549 [1] = test: Upregulation of CDKN1A gene expression in human A549 cells at 2 uM after 48 hrs by microarray analysis relative to control; format: functional
Procedure, shortened: (§1)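 A549 cells plated at 2×10^5 cells/well, treated 48 h at 2 μM, with DMSO vehicle as control. Whole-genome transcriptional profiling followed the manufacturer's protocol. Total RNA integrity was checked by Bioanalyzer before arraying.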

[2] = target: Cellular tumor antigen p53 (Homo sapiens) (UniProt P04637); test: Activation of p53 in human A549 cells assessed as upregulation of MDM2 gene expression at 2 uM after 48 hrs by microarray analysis relative to control; format: cell-based; procedure, shortened: as §1
A549 [3] = test: Upregulation of GDF15 gene expression in human A549 cells at 2 uM after 48 hrs by microarray analysis relative to control; format: functional; procedure, shortened: as §1
[4] = target: Cellular tumor antigen p53 (Homo sapiens) (UniProt P04637); test: Activation of p53 in human A549 cells assessed as upregulation of SPATA18 gene expression at 2 uM after 48 hrs by microarray analysis relative to control; format: cell-based; procedure, shortened: as §1
A549 [5] = test: Upregulation of ABCA12 gene expression in human A549 cells at 2 uM after 48 hrs by microarray analysis relative to control; format: functional; procedure, shortened: as §1
A549 [6] = test: Antiproliferative activity against human A549 cells after 96 hrs by WST8 assay; format: functional, cell-based
Procedure, shortened: (§2)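 Cells seeded at 5×10^3 per well and grown 24 h at 37°C, 5% CO2. A549 medium was DMEM with 10% FBS and 2 mM L-glutamine. SW620 medium had 10% FBS and 1% penicillin/streptomycin. Medium was then replaced with conjugate at 0.1, 1, 5 or 10 μM for 96 h. WST-8 reagent was added and absorbance read at 450 nm. Results are mean ± SD.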

[7] = target: Cellular tumor antigen p53 (Homo sapiens) (UniProt P04637); test: Activation of p53 in human A549 cells assessed as downregulation of CHAC1 gene expression at 2 uM after 48 hrs by microarray analysis relative to control; format: cell-based; procedure, shortened: as §1
[8] = target: Cellular tumor antigen p53 (Homo sapiens) (UniProt P04637); test: Activation of p53 in human A549 cells assessed as upregulation of DDB2 gene expression at 2 uM after 48 hrs by microarray analysis relative to control; format: cell-based; procedure, shortened: as §1
dsDNA [9] = test: Binding affinity to 5'-ACTTATCCACTATAGA-3'/3'-TGAATAGGTGATATCT-5' dsDNA (unknown origin) assessed as change in melting temperature at 2.5 uM by spectrophotometric method; format: nucleic-acid assay
[10] = target: Cellular tumor antigen p53 (Homo sapiens) (UniProt P04637); test: Activation of p53 in human A549 cells assessed as downregulation of STC2 gene expression at 2 uM after 48 hrs by microarray analysis relative to control; format: cell-based; procedure, shortened: as §1
A549 [11] = test: Downregulation of GUSBP3 gene expression in human A549 cells at 2 uM after 48 hrs by microarray analysis relative to control; format: functional; procedure, shortened: as §1
[12] = target: Cellular tumor antigen p53 (Homo sapiens) (UniProt P04637); test: Activation of p53 in human A549 cells assessed as upregulation of CYFIP2 gene expression at 2 uM after 48 hrs by microarray analysis relative to control; format: cell-based; procedure, shortened: as §1
A549 [13] = test: Upregulation of MIR3189 gene expression in human A549 cells at 2 uM after 48 hrs by microarray analysis relative to control; format: functional; procedure, shortened: as §1
[14] = target: Cellular tumor antigen p53 (Homo sapiens) (UniProt P04637); test: Activation of p53 in human A549 cells assessed as upregulation of TP53INP1 gene expression at 2 uM after 48 hrs by microarray analysis relative to control; format: cell-based; procedure, shortened: as §1
SW-620 = test: Antiproliferative activity against human SW620 cells harboring p53 mutant assessed as cell viability at 10 uM after 96 hrs by WST8 assay relative to control; format: functional; settings: SW-620, 96 h, read-out: Activity; procedure, shortened: as §2
A549 [15] = test: Upregulation of SULF2 gene expression in human A549 cells at 2 uM after 48 hrs by microarray analysis relative to control; format: functional; procedure, shortened: as §1
A549 [16] = test: Induction of apoptosis in human A549 cells at 2 uM after 48 hrs by Annexin V-FITC/ethidium homodimer-3/Hoechst 33342 staining based fluorescence microscopic method; format: functional, cell-based
Procedure, shortened: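 A549 cells seeded in chamber slides at 2×10^4 cells/well and exposed to 2 μM for 48 h; vehicle control 0.1% DMSO. Cells were washed in binding buffer and stained with FITC-annexin V (apoptotic), ethidium homodimer III (necrotic) and Hoechst 33342 (all nuclei), then imaged by confocal fluorescence microscopy.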

[17] = target: Cellular tumor antigen p53 (Homo sapiens) (UniProt P04637); test: Activation of p53 in human A549 cells assessed as upregulation of FAS gene expression at 2 uM after 48 hrs by microarray analysis relative to control; format: cell-based; procedure, shortened: as §1
A549 [18] = test: Upregulation of MIR4713 gene expression in human A549 cells at 2 uM after 48 hrs by microarray analysis relative to control; format: functional; procedure, shortened: as §1
A549 [19] = test: Upregulation of ANKRD1 gene expression in human A549 cells at 2 uM after 48 hrs by microarray analysis relative to control; format: functional; procedure, shortened: as §1
A549 [20] = test: Downregulation of ULBP1 gene expression in human A549 cells at 2 uM after 48 hrs by microarray analysis relative to control; format: functional; procedure, shortened: as §1
A549 [21] = test: Upregulation of POLH gene expression in human A549 cells at 2 uM after 48 hrs by microarray analysis relative to control; format: functional; procedure, shortened: as §1
A549 [22] = test: Upregulation of WDR63 gene expression in human A549 cells at 2 uM after 48 hrs by microarray analysis relative to control; format: functional; procedure, shortened: as §1
A549 [23] = test: Upregulation of NEFL gene expression in human A549 cells at 2 uM after 48 hrs by microarray analysis relative to control; format: functional; procedure, shortened: as §1
[24] = target: Cellular tumor antigen p53 (Homo sapiens) (UniProt P04637); test: Activation of p53 in human A549 cells assessed as upregulation of FDXR gene expression at 2 uM after 48 hrs by microarray analysis relative to control; format: cell-based; procedure, shortened: as §1
dsDNA [25] = test: Binding affinity to 5'-ACTTATTCCATATAGA-3'/3'-TGAATAAGGTATATCT-5' dsDNA (unknown origin) assessed as change in melting temperature at 2.5 uM by spectrophotometric method; format: nucleic-acid assay
MV4-11 = test: Antiproliferative activity against human MV4-11 cells harboring wild type p53 after 96 hrs by WST8 assay; format: functional, cell-based; settings: MV4-11, 96 h
[26] = target: Cellular tumor antigen p53 (Homo sapiens) (UniProt P04637); test: Activation of p53 in human A549 cells assessed as upregulation of CD70 gene expression at 2 uM after 48 hrs by microarray analysis relative to control; format: cell-based; procedure, shortened: as §1
A549 [27] = test: Upregulation of MIR3685 gene expression in human A549 cells at 2 uM after 48 hrs by microarray analysis relative to control; format: functional; procedure, shortened: as §1
A549 [28] = test: Downregulation of TAS2R30 gene expression in human A549 cells at 2 uM after 48 hrs by microarray analysis relative to control; format: functional; procedure, shortened: as §1
A549 [29] = test: Downregulation of ASNS gene expression in human A549 cells at 2 uM after 48 hrs by microarray analysis relative to control; format: functional; procedure, shortened: as §1
MDA-MB-231 = test: Antiproliferative activity against human MDA-MB-231 cells harboring p53 mutant assessed as cell viability at 10 uM after 96 hrs by WST8 assay relative to control; format: functional; settings: MDA-MB-231, 96 h, read-out: Activity
[30] = target: Cellular tumor antigen p53 (Homo sapiens) (UniProt P04637); test: Activation of p53 in human A549 cells assessed as upregulation of SESN1 gene expression at 2 uM after 48 hrs by microarray analysis relative to control; format: cell-based; procedure, shortened: as §1
A549 [31] = test: Upregulation of SCARNA7 gene expression in human A549 cells at 2 uM after 48 hrs by microarray analysis relative to control; format: functional; procedure, shortened: as §1
A549 [32] = test: Downregulation of ALDH1L2 gene expression in human A549 cells at 2 uM after 48 hrs by microarray analysis relative to control; format: functional; procedure, shortened: as §1
A549 [33] = test: Downregulation of SNORA9 gene expression in human A549 cells at 2 uM after 48 hrs by microarray analysis relative to control; format: functional; procedure, shortened: as §1
[34] = target: Histone acetyltransferase p300 (Homo sapiens, UniProt Q09472); test: Inhibition of p300 (unknown origin) using H3 peptide and acetyl-coA as substrate by fluorometric assay
Procedure, shortened: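 Fluorometric HAT kit assay with recombinant p300 core domain as enzyme and acetyl-CoA plus H3 histone peptide as substrates. Effectors were tested at 1 and 5 μM. HeLa nuclear extract served as positive control, and 0.5% DMSO was set as 100% activity.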

A549 [35] = test: Upregulation of GAS6-AS1 gene expression in human A549 cells at 2 uM after 48 hrs by microarray analysis relative to control; format: functional; procedure, shortened: as §1
[36] = target: Cellular tumor antigen p53 (Homo sapiens) (UniProt P04637); test: Activation of p53 in human A549 cells assessed as upregulation of BTG2 gene expression at 2 uM after 48 hrs by microarray analysis relative to control; format: cell-based; procedure, shortened: as §1
[37] = target: Cellular tumor antigen p53 (Homo sapiens) (UniProt P04637); test: Activation of p53 in human A549 cells assessed as upregulation of EDA2R gene expression at 2 uM after 48 hrs by microarray analysis relative to control; format: cell-based; procedure, shortened: as §1
A549 [38] = test: Upregulation of UIMC1 gene expression in human A549 cells at 2 uM after 48 hrs by microarray analysis relative to control; format: functional; procedure, shortened: as §1
[39] = target: Cellular tumor antigen p53 (Homo sapiens) (UniProt P04637); test: Activation of p53 in human A549 cells assessed as downregulation of CARS gene expression at 2 uM after 48 hrs by microarray analysis relative to control; format: cell-based; procedure, shortened: as §1

Cellular tumor antigen p53 (Homo sapiens), sequence (P04637 whole entry, looked up): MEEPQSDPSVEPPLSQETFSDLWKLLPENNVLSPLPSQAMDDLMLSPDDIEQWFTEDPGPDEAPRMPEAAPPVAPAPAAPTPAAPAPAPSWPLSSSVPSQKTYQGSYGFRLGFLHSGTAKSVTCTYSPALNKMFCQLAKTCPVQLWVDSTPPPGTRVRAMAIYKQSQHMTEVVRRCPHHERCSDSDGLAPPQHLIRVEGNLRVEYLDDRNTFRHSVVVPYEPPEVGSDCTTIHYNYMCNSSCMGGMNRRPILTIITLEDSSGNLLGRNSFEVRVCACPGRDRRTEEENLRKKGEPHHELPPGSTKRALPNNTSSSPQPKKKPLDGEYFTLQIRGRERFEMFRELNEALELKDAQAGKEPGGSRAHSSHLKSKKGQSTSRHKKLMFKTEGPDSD
Histone acetyltransferase p300, sequence (Q09472 whole entry, the tested form may be a part): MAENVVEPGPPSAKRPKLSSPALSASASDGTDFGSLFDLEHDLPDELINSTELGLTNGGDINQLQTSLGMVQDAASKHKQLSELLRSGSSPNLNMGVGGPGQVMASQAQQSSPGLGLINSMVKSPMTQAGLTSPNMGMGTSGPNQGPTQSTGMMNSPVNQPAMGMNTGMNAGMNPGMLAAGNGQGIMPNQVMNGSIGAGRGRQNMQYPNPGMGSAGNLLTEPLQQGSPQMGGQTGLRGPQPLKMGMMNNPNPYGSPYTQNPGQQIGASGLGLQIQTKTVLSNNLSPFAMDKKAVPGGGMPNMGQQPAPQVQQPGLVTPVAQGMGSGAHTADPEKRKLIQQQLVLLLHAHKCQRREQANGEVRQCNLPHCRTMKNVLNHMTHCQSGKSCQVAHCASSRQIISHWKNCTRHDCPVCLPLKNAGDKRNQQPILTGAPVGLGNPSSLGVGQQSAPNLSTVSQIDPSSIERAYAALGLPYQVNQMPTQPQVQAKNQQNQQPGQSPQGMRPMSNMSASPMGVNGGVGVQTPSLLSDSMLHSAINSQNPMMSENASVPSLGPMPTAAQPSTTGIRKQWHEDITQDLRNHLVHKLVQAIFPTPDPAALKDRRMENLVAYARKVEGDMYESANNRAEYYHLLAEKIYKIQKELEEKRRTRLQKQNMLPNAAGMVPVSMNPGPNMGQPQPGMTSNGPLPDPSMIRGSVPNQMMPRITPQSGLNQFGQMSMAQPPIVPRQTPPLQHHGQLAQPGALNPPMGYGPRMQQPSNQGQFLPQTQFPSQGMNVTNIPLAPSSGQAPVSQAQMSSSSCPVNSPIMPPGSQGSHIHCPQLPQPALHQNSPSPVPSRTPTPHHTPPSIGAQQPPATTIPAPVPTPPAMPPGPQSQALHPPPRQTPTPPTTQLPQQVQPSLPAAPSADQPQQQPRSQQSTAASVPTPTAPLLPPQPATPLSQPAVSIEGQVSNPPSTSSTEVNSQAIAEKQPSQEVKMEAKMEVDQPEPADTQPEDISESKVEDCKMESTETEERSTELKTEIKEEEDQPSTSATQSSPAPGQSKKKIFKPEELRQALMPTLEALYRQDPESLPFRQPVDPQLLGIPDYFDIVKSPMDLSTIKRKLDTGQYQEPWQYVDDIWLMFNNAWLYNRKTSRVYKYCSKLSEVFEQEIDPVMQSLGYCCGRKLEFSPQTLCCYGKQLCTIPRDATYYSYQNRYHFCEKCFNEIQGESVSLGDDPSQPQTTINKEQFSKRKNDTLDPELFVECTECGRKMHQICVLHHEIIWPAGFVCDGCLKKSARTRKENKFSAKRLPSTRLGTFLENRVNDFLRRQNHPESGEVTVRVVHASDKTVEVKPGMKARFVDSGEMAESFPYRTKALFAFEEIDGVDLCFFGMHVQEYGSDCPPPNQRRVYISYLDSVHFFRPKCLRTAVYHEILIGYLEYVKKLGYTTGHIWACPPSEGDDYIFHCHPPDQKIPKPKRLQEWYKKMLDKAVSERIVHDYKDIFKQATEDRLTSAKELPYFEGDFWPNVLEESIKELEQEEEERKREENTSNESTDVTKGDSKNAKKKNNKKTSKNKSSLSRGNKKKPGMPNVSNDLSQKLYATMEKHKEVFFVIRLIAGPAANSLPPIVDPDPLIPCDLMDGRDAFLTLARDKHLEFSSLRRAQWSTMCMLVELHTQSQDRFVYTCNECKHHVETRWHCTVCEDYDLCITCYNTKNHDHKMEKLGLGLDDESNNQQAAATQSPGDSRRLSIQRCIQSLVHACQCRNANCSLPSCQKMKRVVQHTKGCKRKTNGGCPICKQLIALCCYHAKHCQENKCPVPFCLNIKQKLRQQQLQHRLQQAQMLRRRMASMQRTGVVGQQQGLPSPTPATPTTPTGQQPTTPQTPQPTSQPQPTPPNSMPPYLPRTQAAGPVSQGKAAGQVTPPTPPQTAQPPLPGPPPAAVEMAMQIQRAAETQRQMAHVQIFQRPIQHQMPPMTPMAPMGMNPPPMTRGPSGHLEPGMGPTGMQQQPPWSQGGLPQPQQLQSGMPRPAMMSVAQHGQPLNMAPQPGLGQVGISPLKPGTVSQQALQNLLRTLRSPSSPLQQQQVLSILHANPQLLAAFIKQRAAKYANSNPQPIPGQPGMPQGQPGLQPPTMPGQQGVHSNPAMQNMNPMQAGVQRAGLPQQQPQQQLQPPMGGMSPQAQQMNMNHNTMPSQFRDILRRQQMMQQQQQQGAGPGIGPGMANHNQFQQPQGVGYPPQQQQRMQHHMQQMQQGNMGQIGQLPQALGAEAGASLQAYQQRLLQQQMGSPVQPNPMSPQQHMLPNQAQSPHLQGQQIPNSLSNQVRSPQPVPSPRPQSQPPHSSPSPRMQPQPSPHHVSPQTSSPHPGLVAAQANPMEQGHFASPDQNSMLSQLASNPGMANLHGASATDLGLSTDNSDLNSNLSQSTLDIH

CC1=NN(c2ccc(C(=O)NCCOCCOCC(=O)NCCC(=O)Nc3cc(C(=O)Nc4cn(C)c(C(=O)Nc5cn(C)c(C(=O)Nc6cc(C(=O)NCCCC(=O)Nc7cc(C(=O)Nc8cc(C(=O)Nc9cc(C(=O)Nc%10cc(C(=O)NCCCN(C)C)n(C)c%10)n(C)c9)n(C)c8)n(C)c7)n(C)c6)n5)n4)n(C)c3)cc2)C(=O)/C1=C/c1ccc(-c2cc(C)c(C)cc2[N+](=O)[O-])o1
fold change (FC) (A549 [1]): 2.28
fold change (FC) [2]: 1.97
fold change (FC) (A549 [3]): 1.81
fold change (FC) [4]: 2.98
fold change (FC) (A549 [5]): 2.42
Activity (A549 [6]): Dose-dependent effect
IC50 (A549 [6]; A549, 96 h): 1800 nM
fold change (FC) [7]: 3.64
fold change (FC) [8]: 1.8
ΔTm (dsDNA [9]): 11.5 °C
fold change (FC) [10]: 2.34
fold change (FC) (A549 [11]): 2.63
fold change (FC) [12]: 1.88
fold change (FC) (A549 [13]): 2.32
fold change (FC) [14]: 1.85
viability at 10 µM (SW-620): 78.4%
fold change (FC) (A549 [15]): 2.13
Activity (A549 [16]): Active
fold change (FC) [17]: 1.83
fold change (FC) (A549 [18]): 1.94
fold change (FC) (A549 [19]): 1.81
fold change (FC) (A549 [20]): 2.34
fold change (FC) (A549 [21]): 1.88
fold change (FC) (A549 [22]): 2.03
fold change (FC) (A549 [23]): 1.8
fold change (FC) [24]: 2
ΔTm (dsDNA [25]): 18.1 °C
IC50 (MV4-11): 2600 nM
fold change (FC) [26]: 1.83
fold change (FC) (A549 [27]): 1.89
fold change (FC) (A549 [28]): 2.01
fold change (FC) (A549 [29]): 2.01
viability at 10 µM (MDA-MB-231): 69.3%
fold change (FC) [30]: 1.91
fold change (FC) (A549 [31]): 1.89
fold change (FC) (A549 [32]): 1.86
fold change (FC) (A549 [33]): 1.81
IC50 [34]: 3900 to 4200 nM
fold change (FC) (A549 [35]): 1.81
fold change (FC) [36]: 2.35
fold change (FC) [37]: 2.53
fold change (FC) (A549 [38]): 1.94
fold change (FC) [39]: 1.9
